In ChEMBL document CHEMBL3244336, “Antitumor agents. 1. 1,4-Bis[(aminoalkyl)amino]-9,10-anthracenediones” (J Med Chem, 1979):
Calls of active or inactive are those of the source.

What was measured:
P388 [1] = experiment: Antitumor activity against mouse P388 cells allografted in mouse assessed as increase of median life span at 50 mg/kg, ip on day 1, 5 and 9 measured up to 60 days relative to control; type: functional; conditions: route intraperitoneal
How it was run: (§1)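 BDF1 or CDF1 mice inoculated ip with ascitic P388 leukemia cells. Dosing ip on days 1, 5 and 9. Deaths recorded for 60 days; % increase in median life span over controls. "Cures" are survivors/total at 60 days.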

B16 [2] = experiment: Antitumor activity against mouse B16 cells allografted in BDF1 mouse assessed as increase of median life span at 12.5 mg/kg, ip on day 1 to 9 measured up to 80 days relative to control; type: functional; conditions: route intraperitoneal
P388 [3] = experiment: Antitumor activity against mouse P388 cells allografted in mouse assessed as increase of median life span at 200 mg/kg, ip on day 1, 5 and 9 measured up to 60 days relative to control; type: functional; conditions: route intraperitoneal; how it was run: as §1
B16 [4] = experiment: Antitumor activity against mouse B16 cells allografted in BDF1 mouse assessed as increase of median life span at 50 mg/kg, ip on day 1 to 9 measured up to 80 days relative to control; type: functional; conditions: route intraperitoneal
How it was run: (§2)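 BDF1 mice implanted ip with a homogenate from 0.05 g of B16 tumor. Test agent given ip on days 1-9. Deaths recorded for 80 days. Result is % increase in median life span over untreated controls. "Cures" are survivors/total at 80 days.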

P388 [5] = experiment: Antitumor activity against mouse P388 cells allografted in mouse assessed as increase of median life span at 100 mg/kg, ip on day 1, 5 and 9 measured up to 60 days relative to control; type: functional; conditions: route intraperitoneal
B16 [6] = experiment: Antitumor activity against mouse B16 cells allografted in BDF1 mouse assessed as disease cure at 50 mg/kg, ip on day 1 to 9 measured up to 80 days; type: functional, organism-based; set-up: dose 50 mg/kg
How it was run: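 BDF1 mice implanted ip with homogenate from 0.05 g of B16 tumor, then dosed ip on days 1-9. Deaths recorded for 80 days; "cures" scored as survivors/total at 80 days.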

P388 [7] = experiment: Antitumor activity against mouse P388 cells allografted in mouse assessed as disease cure at 200 mg/kg, ip on day 1, 5 and 9 measured up to 60 days; type: functional, organism-based; set-up: dose 200 mg/kg
How it was run: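 BDF1 or CDF1 mice inoculated ip with ascitic P388 leukemia cells, dosed ip on days 1, 5 and 9. Deaths recorded for 60 days; "cures" taken as number of survivors/total at 60 days.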

P388 [8] = experiment: Antitumor activity against mouse P388 cells allografted in mouse assessed as disease cure at 100 mg/kg, ip on day 1, 5 and 9 measured up to 60 days; type: functional, organism-based; set-up: dose 100 mg/kg
How it was run: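 BDF or CDF1 mice injected ip with ascitic leukemia cells, then dosed ip on days 1, 5 and 9. Deaths recorded for 60 days. Read-outs: percent increase in median life span over controls, and "cures" as survivors/total at 60 days.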

P388 [9] = experiment: Antitumor activity against mouse P388 cells allografted in ip dosed mouse assessed as minimum effective dose administered as single dose; type: functional; conditions: read-out: MED
How it was run: (§3)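 Drug given ip to P388 tumor-bearing mice, either once as a single dose or once each 4 days for three injections. Minimum effective dose defined as the dose giving 40% increase in life span over control, read from regression lines of log dose-response data.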

P388 [10] = experiment: Antitumor activity against mouse P388 cells allografted in ip dosed mouse assessed as minimum effective dose administered as once each 4 days for 3 total injection; type: functional; conditions: 96 h, read-out: MED; how it was run: as §3
[11] = Toxicity in […] assessed as maximum tolerated dose administered as single dose; type: organism-based, P388; conditions: mouse, in vivo, ip
[12] = Toxicity in […] assessed as maximum tolerated dose administered as once each 4 days for 3 total injection; type: organism-based, P388; conditions: mouse, in vivo, ip
P388 [13] = experiment: Antitumor activity against mouse P388 cells allografted in ip dosed mouse assessed as dose providing 40% increase in life span administered as once each 4 days for 3 total injection; type: functional
How it was run: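 P388 tumor-bearing mice dosed ip, either once as a single dose or once every 4 days for three injections. It was read from regression lines of log dose-response data.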

[14] = Therapeutic index, ratio of MTD for mouse P388 cells allografted ip dosed mouse to MED for mouse P388 cells allografted in ip dosed mouse administered as single dose; type: organism-based; conditions: in vivo, read-out: TI
How it was run: (§4)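 Therapeutic index is MTD/MED for ip dosing, either single or once every 4 days ×3. MTD is the 10% lethal dose in normal mice over 21 days. MED is the dose giving a 40% life-span increase in P388-bearing mice. Both come from log dose-response regression lines.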

[15] = Therapeutic index, ratio of MTD for mouse P388 cells allografted ip dosed mouse to MED for mouse P388 cells allografted in ip dosed mouse administered as once each 4 days for 3 total injection; type: organism-based; conditions: in vivo, read-out: TI; how it was run: as §4
P388 [16] = experiment: Antitumor activity against mouse P388 cells allografted in mouse assessed as increase of median life span at 25 mg/kg, ip on day 1, 5 and 9 measured up to 60 days relative to control; type: functional; conditions: route intraperitoneal; how it was run: as §1
B16 [17] = experiment: Antitumor activity against mouse B16 cells allografted in BDF1 mouse assessed as increase of median life span at 6.2 mg/kg, ip on day 1 to 9 measured up to 80 days relative to control; type: functional; conditions: route intraperitoneal; how it was run: as §2

| Structure (SMILES) | ILS at 200 mg/kg (P388 [3]) [%] | ILS at 50 mg/kg (B16 [4]) [%] | Activity (B16 [6]) | Activity (P388 [7]) | also measured |
| --- | --- | --- | --- | --- | --- |
| CN(C)CCNc1ccc(NCCN(C)C)c2c1C(=O)c1c(O)ccc(O)c1C2=O | – | – | – | – | ILS at 50 mg/kg (P388 [1]): 122%; ILS at 12.5 mg/kg (B16 [2]): 70% |
| CN(C)CCCNc1ccc(NCCCN(C)C)c2c1C(=O)c1ccccc1C2=O | 0 | 0 | – | – | – |
| O=C1c2c(O)ccc(O)c2C(=O)c2c(NCCNCCNCCO)ccc(NCCNCCNCCO)c21 | – | 35 | inactive | – | ILS at 100 mg/kg (P388 [5]): 73% |
| CC(C)N(CCNc1ccc(NCCN(C(C)C)C(C)C)c2c1C(=O)c1c(O)ccc(O)c1C2=O)C(C)C | 0 | 0 | inactive | inactive | – |
| CCN(CC)CCNc1ccc(NCCN(CC)CC)c2c1C(=O)c1ccccc1C2=O | 40 | – | – | inactive | – |
| O=C1c2c(O)ccc(O)c2C(=O)c2c(NCCN3CCNCC3)ccc(NCCN3CCNCC3)c21 | – | 103 | inactive | – | ILS at 100 mg/kg (P388 [5]): 133%; Activity (P388 [8]): inactive |
| O=C1c2ccccc2C(=O)c2c(NCCN3CCCCC3)ccc(NCCN3CCCCC3)c21 | 27 | – | – | inactive | – |
| CCNc1ccc(NCC)c2c1C(=O)c1ccccc1C2=O | – | – | – | – | ILS at 100 mg/kg (P388 [5]): 0% |
| CN(Cc1cnc2nc(N)nc(N)c2n1)c1ccc(C(=O)N[C@@H](CCC(=O)O)C(=O)O)cc1 [METHOTREXATE] | – | – | – | – | minimal effective dose (P388 [9]): 27.9 mg/kg; minimal effective dose (P388 [10]): 1.5 mg/kg; MTD [11]: 108 mg/kg; MTD at 96 h [12]: 17.5 mg/kg; Activity (P388 [13]): 102 mg/kg; selectivity ratio [14]: 4; selectivity ratio at 96 h [15]: 11 |
| O=c1[nH]cc(F)c(=O)[nH]1 [FLUOROURACIL] | – | – | – | – | minimal effective dose (P388 [9]): 88 mg/kg; minimal effective dose (P388 [10]): 11.4 mg/kg; MTD [11]: 280 mg/kg; MTD at 96 h [12]: 48 mg/kg; Activity (P388 [13]): 70 mg/kg; selectivity ratio [14]: 3; selectivity ratio at 96 h [15]: 4 |
| CN(C)CCNc1ccc(NCCN(C)C)c2c1C(=O)c1cc(Cl)c(Cl)cc1C2=O | 0 | – | – | inactive | – |
| CNCCNc1ccc(NCCNC)c2c1C(=O)c1ccccc1C2=O | – | – | – | – | ILS at 25 mg/kg (P388 [16]): 144%; ILS at 6.2 mg/kg (B16 [17]): 114% |
| CC(=O)NCCNc1ccc(NCCNC(C)=O)c2c1C(=O)c1c(O)ccc(O)c1C2=O | 0 | 0 | inactive | – | – |
| O=C1c2c(O)ccc(O)c2C(=O)c2c(NCCO)ccc(NCCO)c21 | – | – | – | – | ILS at 100 mg/kg (P388 [5]): 0%; Activity (P388 [8]): inactive |
| CN(C)CCNc1ccc(NCCN(C)C)c2c1C(=O)c1ccccc1C2=O | – | 39 | – | – | ILS at 100 mg/kg (P388 [5]): 68% |
| O=C1c2c(O)ccc(O)c2C(=O)c2c(NCCN3CCOCC3)ccc(NCCN3CCOCC3)c21 | 0 | – | – | inactive | – |

| Structure (SMILES) | ILS at 200 mg/kg (P388 [3]) [%] | ILS at 50 mg/kg (B16 [4]) [%] | Activity (B16 [6]) | Activity (P388 [7]) | also measured |
| --- | --- | --- | --- | --- | --- |
| O=C1c2ccccc2C(=O)c2c(NCCO)ccc(NCCO)c21 | – | – | – | – | ILS at 100 mg/kg (P388 [5]): 0% |
| Cc1ccc2c(c1)C(=O)c1c(NCCN(C)C)ccc(NCCN(C)C)c1C2=O | 0 | – | – | inactive | – |
| CCCNCCNc1ccc(NCCNCCC)c2c1C(=O)c1c(O)ccc(O)c1C2=O | – | 0 | inactive | – | ILS at 50 mg/kg (P388 [1]): 36% |
| CCN(CC)CCNc1ccc(NCCN(CC)CC)c2c1C(=O)c1c(O)ccc(O)c1C2=O | 88 | 38 | – | – | – |
| CN(C)CCCCCNc1ccc(NCCCCCN(C)C)c2c1C(=O)c1c(O)ccc(O)c1C2=O | 0 | 0 | inactive | inactive | – |
| CN(CCNc1ccc(NCCN(C)c2ccccc2)c2c1C(=O)c1c(O)ccc(O)c1C2=O)c1ccccc1 | 0 | 0 | inactive | inactive | – |
| O=C1c2c(O)ccc(O)c2C(=O)c2c(NCCCN3CCOCC3)ccc(NCCCN3CCOCC3)c21 | 40 | 0 | inactive | inactive | – |
| CNCCNCCNc1ccc(NCCNCCNC)c2c1C(=O)c1c(O)ccc(O)c1C2=O | – | 122 | inactive | – | ILS at 100 mg/kg (P388 [5]): 120% |
| CCCCN(CCCC)CCNc1ccc(NCCN(CCCC)CCCC)c2c1C(=O)c1c(O)ccc(O)c1C2=O | 0 | 0 | inactive | inactive | – |
| COc1cccc2c1C(=O)c1c(O)c3c(c(O)c1C2=O)C[C@@](O)(C(C)=O)C[C@@H]3O[C@H]1C[C@H](N)[C@H](O)[C@H](C)O1 [DAUNORUBICIN] | – | – | – | – | minimal effective dose (P388 [9]): 0.52 mg/kg; MTD [11]: 5.2 mg/kg; selectivity ratio [14]: 10 |
| CN(C)CCCCCNc1ccc(NCCCCCN(C)C)c2c1C(=O)c1ccccc1C2=O | 0 | – | – | inactive | – |
| CN(C)CCCCNc1ccc(NCCCCN(C)C)c2c1C(=O)c1c(O)ccc(O)c1C2=O | 0 | 0 | inactive | inactive | – |
| Nc1ccc(N)c2c1C(=O)c1ccccc1C2=O | – | – | – | – | ILS at 100 mg/kg (P388 [5]): 0%; Activity (P388 [8]): inactive |
| CCN1CCCC1CNc1ccc(NCC2CCCN2CC)c2c1C(=O)c1c(O)ccc(O)c1C2=O (stereo not given) | 45 | 30 | inactive | inactive | – |
| CCN(CC)CCCC(C)Nc1ccc(NC(C)CCCN(CC)CC)c2c1C(=O)c1c(O)ccc(O)c1C2=O (stereo not given) | – | 0 | inactive | – | ILS at 100 mg/kg (P388 [5]): 30%; Activity (P388 [8]): inactive |
| O=P1(N(CCCl)CCCl)NCCCO1 (stereo not given) [CYCLOPHOSPHAMIDE ANHYDROUS] | – | – | – | – | minimal effective dose (P388 [9]): 26.3 mg/kg; minimal effective dose (P388 [10]): 12 mg/kg; MTD [11]: 350 mg/kg; MTD at 96 h [12]: 100 mg/kg; Activity (P388 [13]): 142 mg/kg; selectivity ratio [14]: 13; selectivity ratio at 96 h [15]: 8 |
